ChEMBL document CHEMBL1149660, “Identification and characterization of novel sodium/potassium-ATPase inhibitors by virtual screening of a compound database” (Bioorg Med Chem, 2007)
Active and inactive are the calls of the source. No cut-off for these calls is given here.

What was measured:
Sus scrofa [1] = species on record: Sus scrofa; assay: (§1) Inhibition of Na/K-ATPase in porcine cerebral cortex; assay type: tissue-based
How it was run: (§2)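 Coupled pyruvate kinase/lactate dehydrogenase assay using lyophilized porcine cerebral cortex Na/K-ATPase. The enzyme was preincubated at 37 °C for at least 30 min (or overnight at room temperature first, in some cases) with 10–14 inhibitor concentrations. Reactions were started with 5 mM ATP. NADH oxidation was followed at 340 nm for 5 min. IC50 came from the inhibition curves; relative potency is the IC50 divided by ouabain's IC50.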

Sus scrofa [2] = species on record: Sus scrofa; assay: Inhibition of Na/K-ATPase in porcine cerebral cortex relative to ouabain; assay type: tissue-based; how it was run: as §2
[3] = as §1; assay type: tissue-based, Sus scrofa; how it was run: as §2

SMILES | Activity (Sus scrofa [1]) | Activity (Sus scrofa [2]) | IC50 [3]
C[C@@H]1C[C@@H]2O[C@]3(C[C@@]4(C)[C@@H]5[C@@H](O)C[C@H]6C(C)(C)[C@@H](O[C@H]7OC[C@H](O)[C@@H](O)[C@@H]7O)CC[C@@]67C[C@@]57CC[C@]4(C)[C@@H]13)O[C@@H]2C(C)(C)O | inactive |  | 
CC1OC(O[C@H]2CC[C@]3(/C=N/CCc4ccc(O)cc4)[C@H]4CC[C@]5(C)[C@@H](C6=CC(=O)OC6)CC[C@]5(O)[C@@H]4CC[C@]3(O)C2)CC(O)C1O (some centres not stated) |  | 4.92 | 2640 nM
CC(C)(O)[C@H]1CC[C@@](C)([C@H]2[C@@H](O)C[C@@]3(C)[C@@H]4C[C@H](O)C5C(C)(C)[C@@H](O[C@@H]6O[C@H](CO)[C@@H](O)[C@H](O)[C@H]6O)CC[C@@]56C[C@@]46CC[C@]23C)O1 (some centres not stated) | inactive |  | 
C[C@]12CC[C@H]3[C@@H](CC[C@]4(O)C[C@@H](OC(=O)c5cccnc5)CC[C@]34C=O)[C@@]1(O)CC[C@@H]2C1=CC(=O)OC1 |  | 0.944 | 443 nM
C[C@H]1CCC([C@@H](C)[C@H]2CC[C@@H]3[C@@H]2CC[C@H]2[C@H]3CC(=O)[C@H]3C[C@@H](O)CC[C@@]32C)=NC1 |  | 305 | 143000 nM
C[C@]12CC[C@H]3[C@@H](CC[C@]4(O)C[C@@H](O)CC[C@]34/C=N/Nc3ccccc3)[C@@]1(O)CC[C@@H]2C1=CC(=O)OC1 |  | 7.89 | 4230 nM
CC(=O)OCC(=O)[C@@]1(OC(C)=O)CC[C@H]2[C@@H]3CC[C@H]4C[C@H](OC(C)=O)CC[C@]4(C)[C@H]3CC[C@@]21C | inactive |  | 
C[C@H]1O[C@@H](O[C@H]2CC[C@]3(C=O)[C@H]4CC[C@]5(C)[C@@H](C6=CC(=O)OC6)CC[C@]5(O)[C@@H]4CC[C@]3(O)C2)C[C@H](O)[C@@H]1O[C@@H]1OC[C@@H](O)[C@H](O)[C@H]1O |  | 0.341 | 160 nM
C[C@H]1O[C@@H](O[C@H]2CC[C@]3(C=O)[C@H]4CC[C@]5(C)[C@@H](C6=COC(=O)C6)CC[C@]5(O)[C@@H]4CC[C@]3(O)C2)C[C@@H]2OC3(CCCCC3)O[C@@H]21 |  | 0.872 | 409 nM
C[C@]12CC[C@@H](O)C[C@@H]1[C@@H](O)C[C@H]1[C@H]2CC[C@]2(C)[C@@H]([C@@]3(C)CO3)CC[C@]12C | inactive |  | 
C[C@H]1O[C@@H](O[C@H]2CC[C@]3(C=O)[C@H]4CC[C@]5(C)[C@@H](C6=CC(=O)OC6)CC[C@]5(O)[C@@H]4CC[C@]3(O)C2)C[C@H]2OC(C)(C)O[C@@H]12 |  | 0.031 | 14.6 nM
CO[C@H]1[C@H](O)[C@H](O[C@H]2CC[C@@]3(C=O)[C@@H](CC[C@@H]4[C@H]3CC[C@]3(C)[C@@H](c5ccc(=O)oc5)CC[C@]43O)C2)O[C@@H](C)[C@@H]1O |  | 0.118 | 55.6 nM
C[C@]12CC[C@H]3[C@@H](CC[C@]4(O)C[C@@H](O)CC[C@]34/C=N/C34CC5CC(CC(C5)C3)C4)[C@@]1(O)CC[C@@H]2C1=CC(=O)OC1 |  | 0.668 | 313 nM
